# The list is not random: actives were taken first. Their share in the collection is about 2%.
# RAD52 inh: blocks human RAD52 DNA annealing; P43351; recombinant RAD52 DNA annealing, FRET fluorescence; inhibition, % at 18.7 µM; 360,000 tested, 0.46% active; AID 651710;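 active = every replicate showing at least 50% inhibition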
# Target sequence (P43351 whole entry, looked up): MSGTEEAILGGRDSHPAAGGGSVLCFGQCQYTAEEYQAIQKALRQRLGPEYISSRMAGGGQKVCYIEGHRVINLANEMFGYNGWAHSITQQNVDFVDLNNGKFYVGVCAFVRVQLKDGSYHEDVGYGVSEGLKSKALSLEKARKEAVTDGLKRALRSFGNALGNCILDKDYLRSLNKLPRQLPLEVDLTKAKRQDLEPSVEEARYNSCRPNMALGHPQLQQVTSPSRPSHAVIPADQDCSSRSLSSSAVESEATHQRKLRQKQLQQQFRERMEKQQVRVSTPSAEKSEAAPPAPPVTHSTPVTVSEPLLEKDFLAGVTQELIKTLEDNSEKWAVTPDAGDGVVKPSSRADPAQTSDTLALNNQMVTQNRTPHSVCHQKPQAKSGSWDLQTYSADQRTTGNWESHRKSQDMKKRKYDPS
# E-selectin induc: E-selectin induction on HUVECs; activation, % at 7.58 µM; HUVEC E-selectin immunofluorescence imaging; normalized: neutral wells 0, TNF-alpha wells 100; 260,000 tested, 0.37% active;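 active = mean E-selectin-positive cell signal at least 10% of the positive control, reached in at least 60% of replicates, without over 20% cell loss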
#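 Assay system: HUVEC, human umbilical vein endothelial cells / Amount: 3,000 HUVEC/well / Controls: TNF-alpha positive control, DMSO neutral control / Compound dosing: single concentration / Medium: EGM-2 over gelatin coat / Evaluation: percent E-selectin-positive cells / Signal: immunofluorescence imaging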
# rRNA inh HTS: inhibitors of bacterial rRNA selective over humanized ribosomes; GFP signal change (wild-type ribosome), % (test concentration not listed); 350,000 tested, 1.6% active; E. coli WT GFP vs humanized-ribosome RFP mutants, fluorescence, 24 h; stronger effect = lower value; DMSO median 0, no signal -100;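 active = significant combined selectivity score with lowered wild-type GFP, culture density cut under 30%, mutant RFP and density less affected; inactive = any of these conditions unmet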
# PglD DTNB: inhibitors of Campylobacter jejuni PglD acetyltransferase; purified PglD enzyme, DTNB colorimetric CoA detection; inhibition, % at 12.5 µM; 360,000 tested, 0.098% active; AID 602405; in the data active = inhibition above about 16%, passing the limit was not always enough
# RAD54 inh: blocks human RAD54 Holliday junction branch migration | FAM/BHQ fluorescence | inhibition, % at 10.4 µM | 360,000 tested, 0.14% active | AID 602329 | Q92698;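 active = mean normalized replicate activity at least 40 and at least half of replicates scoring 40 or more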;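 note: 0% = median of neutral control wells and 100% = median of positive control wells; inhibitors cause a drop in the FAM fluorescence signal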
# XiGFP reactiv: reactivates the inactive X chromosome in mouse fibroblasts. XiGFP mouse fibroblasts, % GFP-positive cells imaging, 3 d; cells co-treated with 5-aza-dC sensitizer; scaled so ellipticine positive control = 100%. activation, % at 7.58 µM. 360,000 tested, 0.055% active. AID 743238;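 active = mean normalized replicate activation at least 10% and every replicate at or above 10%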;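 note: 0% = median of on-plate neutral control wells and 100% = ellipticine 6 µM median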
#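 Material: SV40-immortalized XiGFP fibroblast cells, line 68-5-11 | Buffer or medium: DMEM containing 5-aza-dC | Dosing: One concentration, pinned | Times: 3 d treatment, 15 min room-temperature fixation | Controls: Ellipticine 6 µM positive control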
# Active calls of the source: *; nt = not tested or not shown; ! = a repeat was not active.
SMILES,RAD52 inh,E-selectin induc,rRNA inh HTS,PglD DTNB,RAD54 inh,XiGFP reactiv
CCOC(=O)C(=CNc1ccc(C(F)(F)F)cc1)C(=O)OCC,-18,nt,-23*,nt,nt,0
CCOC(=O)Cc1csc(NC(=O)CCc2ccccc2)n1,-4,nt,-9,-2,-10,0
COc1ccccc1CN1C[C@@H]2N[C@H](C1)C2c1ccc(-c2ccccc2)cc1 (stereo partly specified),27,0,-59,nt,nt,0
COc1ccc(C(NC(=O)C2CCN(CCOc3ccc(Cl)cc3Cl)CC2)c2ccccc2C)cn1 (stereo unspecified),-12,0,-29*,0,-6,0
CNC[C@@H]1OCCCC[C@@H](C)Oc2ccc(NC(=O)Nc3ccc4c(c3)OCO4)cc2C(=O)N([C@@H](C)CO)C[C@H]1C,-28,0,2,2,6,-1
O=[N+]([O-])c1ccc(N2CCN(CCOc3nonc3-c3ccccc3)CC2)c(Cl)c1,-11,nt,18,-2,-4,nt
C[C@H](CO)N1C[C@H](C)[C@@H](CN(C)Cc2ccccn2)Oc2ncc(C#CC(C)(C)O)cc2C1=O,-8,0,4,1,-2,0
C[C@@H]1CN([C@H](C)CO)C(=O)Cc2cc(NC(=O)Nc3ccc4c(c3)OCO4)ccc2O[C@H]1CN(C)S(=O)(=O)c1cn(C)cn1,nt,-11,1,1,-4,0
Cc1cccc(Nc2nc(-c3ccc(F)cc3)cs2)n1,-16,nt,-18*,-2,-1,0
COC(=O)N/N=C/c1cc(Cl)c(OCc2ccccc2F)c(OC)c1,-13,nt,-16*,1,-1,0
CO[C@@H]1CN(C)C(=O)c2ccc(NC(C)=O)cc2OC[C@H](C)N(C(=O)c2cccnc2)C[C@H]1C,-3,0,1,-1,-4,1
O=C(O)CCC(=O)Nc1sc2c(c1C(=O)NCc1ccccc1)CCCC2,-3,0,-5,4,-5,0
Cc1cc(NC(=O)COC(=O)CSCc2ccc(Cl)c(Cl)c2)no1,-9,nt,-22*,2,-1,nt
Cc1nnc(-c2ccc(N3CCOCC3)c([N+](=O)[O-])c2)o1,nt,nt,nt,3,0,nt
CCNC(=O)CC1C(=O)N(c2ccc(F)cc2)C(=S)N1CCc1ccncc1 (stereo unspecified),-22,nt,13,nt,nt,1
COc1ccccc1C(=O)COC(=O)c1ccccc1O,-4,nt,-1,-2,4,0
COc1ccc(CCC2(C)NC(=O)N(C(C)C(=O)N3c4ccccc4CC3C)C2=O)cc1 (stereo unspecified),-10,nt,-18*,-2,2,0
Nc1nc(NCc2ccco2)nc(N2CCN(Cc3ccccc3)CC2)c1[N+](=O)[O-],-9,0,-24*,-2,0,0
COc1ccccc1C(=O)NC(=S)N1CCc2ccccc21,-16,10,-24*,nt,nt,0
O=C(CC(=O)c1cc(Cl)ccc1O)c1ccccc1,-11,nt,-27*,17,10,nt
COc1ccccc1NC(=O)N1CC(=O)N2[C@H](CO)[C@H](c3ccc(C#CCC(C)C)cc3)[C@@H]2C1,nt,nt,-6,nt,nt,0
CCN(CC)c1ccc(NC(=O)CSc2nc(C)cc(=O)[nH]2)cc1,-12,-1,-14*,nt,-7,0
O=C1C2CC=C(Cl)CC2C(=O)N1CCc1c[nH]c2ccccc12 (stereo unspecified),-17,nt,-26*,4,-9,nt
CCS(=O)(=O)Nc1ccc2c(c1)C(=O)N(C)C[C@H](OC)[C@H](C)CN(C(=O)C1CC1)[C@@H](C)CO2,7,0,1,2,-5,0
COc1ccc(C2OC(=O)Cc3cc(OC)c(OC)cc32)cc1 (stereo unspecified),0,nt,2,7,-3,0
SMILES,RAD52 inh,E-selectin induc,rRNA inh HTS,PglD DTNB,RAD54 inh,XiGFP reactiv
COc1cc(/C=C(\C#N)c2nc3ccccc3o2)ccc1O,-344,nt,-6,3,-241,18*
CCOC(=O)c1sc(N(Cc2ccccc2)C(=O)CCl)nc1C,-5,2,0,0,3,0
O=C(C1CCCCC1)N1C[C@@H]2N[C@H](C1)C2c1ccc(-c2ccccc2F)cc1 (stereo partly specified),57*!,0,-56,nt,nt,0
FC(F)Sc1ccc(-n2cc(-c3ccc(Cl)cc3)[n+]3c2CCC3)cc1,nt,2,nt,nt,nt,0
Cc1cccc(-c2ccc([C@H]3[C@H](CO)N4CCCCN(S(=O)(=O)c5ccccc5C)C[C@@H]34)cc2)c1,-48,-1,-39*,2,10,0
O=C(O)c1cc(/C=C/c2ccc(N3CCOCC3)cc2)nc2ccccc12,-28,0,-25*,nt,nt,0
CNS(=O)(=O)c1cc(NC(=O)c2cnc(SC)n2-c2ccccc2)ccc1C,-11,0,-21*,-4,9,0
C[C@@H]1CN([C@H](C)CO)C(=O)c2cccc(NC(=O)Nc3ccc4c(c3)OCO4)c2O[C@H]1CN(C)C(=O)NC1CCCCC1,-8,15,-4,-2,3,-1
CCCC#Cc1ccc2c(c1)O[C@@H](CN(C)C(=O)c1ccccc1)[C@@H](C)CN([C@H](C)CO)S2(=O)=O,1,96*,-1,0,2,-1
C[C@H](CO)N1C[C@H](C)[C@@H](CN(C)C(=O)Nc2ccccc2)Oc2cc(C#CC3(O)CCCC3)ccc2S1(=O)=O,-21,0,-1,0,0,-1
CN(Cc1ccccc1)C1=CC(=[N+]2CCCCC2)CC(C)(C)C1,-10,nt,-51*,1,1,0
CC(=O)/C(C#N)=C1\NC(=O)C(Cc2ccccc2C)S1 (stereo unspecified),-29,nt,-30*,4,-3,0
C[C@@H]1CN([C@H](C)CO)S(=O)(=O)c2ccc(/C=C/c3ccccc3)cc2O[C@H]1CN(C)C(=O)c1ccncc1,9,1,-8,-2,3,0
O=C(Cn1c(=O)n(Cc2ccco2)c(=O)c2c3c(sc21)CCCCC3)Nc1ccccc1,nt,nt,nt,-5,-1,nt
COc1cc(OC)c(-c2nc3c[n+](CC(=O)c4ccccc4)ccc3n2C)cc1OC,nt,nt,nt,-4,5,nt
Cc1noc(C)c1NC(=O)Nc1ccc2c(c1)CC(=O)N([C@H](C)CO)C[C@@H](C)[C@H](CN(C)S(=O)(=O)c1ccccc1)O2,2,16,-2,4,-4,0
Cc1cc(NC(=O)CCC(=O)N(c2ccccc2)C(C(=O)NC2CCCC2)c2ccc(F)cc2)no1 (stereo unspecified),-15,36*,8,-1,-1,0
CCNC(=S)N1CCc2cc(OC)c(OC)cc2C1COc1ccc(F)cc1 (stereo unspecified),-10,4,-31*,-4,5,0
CN(Cc1ccccc1)C(=O)C(C(=O)c1ccc(F)cc1)n1cc(Cl)ccc1=O (stereo unspecified),-23,1,-30*,nt,nt,0
Cc1ccc(-n2c(-c3ccccc3)c[n+]3c2CCc2ccccc2-3)c(C)c1,-6,-1,-53*,nt,nt,0

# Bioassay records deposited in PubChem by Broad Institute.
